The source of these data is ChEMBL document CHEMBL4831479, “Discovery of Novel Thiophene-arylamide Derivatives as DprE1 Inhibitors with Potent Antimycobacterial Activities” (J Med Chem, 2021).

In brackets after ≈: the same amount, converted by molar mass. Bounds are passed on as bounds.

Data set [1] relates to Mycobacterium tuberculosis. Kind of data set: Antitubercular activity against Mycobacterium tuberculosis H37Rv assessed as bacterial growth inhibition incubated for 7 days by microplate Alamar blue assay. Particulars: 168 h, time 7 day. The format is functional. A digest of the protocol: (§1)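 MABA: H37Rv or clinical isolates grown to late log phase in 7H9 with 0.2% glycerol, 0.05% Tween 80, 10% ADC; washed, filtered 8 μm, frozen. 2 × 10⁵ CFU per well with twofold compound dilutions, 37 °C; day 7 Tween 80 plus Alamar blue, 16–24 h more, fluorescence ex 530/em 590. MIC = lowest concentration giving ≥90% fluorescence reduction versus bacterium-only controls; RFP, INH, TCA1 controls.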
In general terms: Alamar Blue is a resazurin reagent that responds to reducing activity.

The nature of data set [2]: Selectivity index, ratio of IC50 for African green monkey Vero cells to MIC for antitubercular activity against Mycobacterium tuberculosis H37Rv. The format is toxicity. Conditions: read-out: Selectivity Index.
In data set [3] the test system is Mycobacterium tuberculosis. Briefly: Antimycobacterial activity against Mycobacterium tuberculosis H37Rv infected in mouse J774.1 cells assessed as reduction in bacterial colony forming units at 10 ug/ml incubated for 3 days (reference value: 5.52 +/- 0.18 log10CFU). The format is functional. Particulars: dose 10 µg/ml; time 3 day. In outline:
(§2)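 Mouse J774A.1 macrophages infected with M. tuberculosis H37Rv, treated 3 days at final 10 or 5 μg/mL; rifampicin control at 5 μg/mL. Intracellular log10 CFU counted; Δlog10 CFU = untreated minus treated. Triplicate, at least three separate experiments.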

Data set [4] deals with Mycobacterium tuberculosis. Kind of data set: Antimycobacterial activity against Mycobacterium tuberculosis H37Rv infected in mouse J774.1 cells assessed as change in bacterial colony forming units at 10 ug/ml incubated for 3 days. The format is functional. Conditions: dose 10 µg/ml; time 3 day. In outline: as §2
Data set [5] deals with Mycobacterium tuberculosis. Briefly: Antimycobacterial activity against Mycobacterium tuberculosis H37Rv infected in mouse J774.1 cells assessed as reduction in bacterial colony forming units at 5 ug/ml incubated for 3 days (reference value: 5.52 +/- 0.18 log10CFU). Particulars: dose 5 µg/ml; time 3 day. The format is functional. A digest of the protocol:
as §2

The test system of data set [6] is Mycobacterium tuberculosis. Kind of data set: Antimycobacterial activity against Mycobacterium tuberculosis H37Rv infected in mouse J774.1 cells assessed as change in bacterial colony forming units at 5 ug/ml incubated for 3 days. The format is functional. Conditions: dose 5 µg/ml; time 3 day. In outline: as §2
For data set [7], the system named is HepG2. Kind of data set: Cytotoxicity against human HepG2 cells assessed as reduction in cell viability measured after 48 hrs by MTT assay. The format is cell-based. Particulars: HepG2, 48 h. In outline: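 Threefold serial dilutions gave final concentrations of 64 to 0.26 μg/mL. After 48 h at 37 °C, monolayers were washed with warm HBSS and given fresh medium plus MTT for 4 h. Absorbance was read at 492 nm. IC₅₀ is the concentration giving 50% growth inhibition versus the untreated control.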
For orientation: Tetrazolium assays rely on reduction of a dye to a coloured formazan, in cell work by metabolically active cells.

A short description of data set [8]: Stability in mouse hepatocytes assessed as parent compound remaining at 1 uM measured after 30 mins by LC-MS/MS analysis. The format is ADME, cell-based, Hepatocyte. Particulars: 0.5 h. A digest of the protocol:
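Hepatocytes from male mice; metabolic stability measured as the amount of parent compound remaining. Concentrations after 30 min incubation were normalized to those at time zero.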

The target of data set [9] is T1, Decaprenylphosphoryl-beta-D-ribose oxidase (Mycobacterium tuberculosis (strain ATCC 25618 / H37Rv)) (UniProt P9WJF1).
T1 sequence (whole entry): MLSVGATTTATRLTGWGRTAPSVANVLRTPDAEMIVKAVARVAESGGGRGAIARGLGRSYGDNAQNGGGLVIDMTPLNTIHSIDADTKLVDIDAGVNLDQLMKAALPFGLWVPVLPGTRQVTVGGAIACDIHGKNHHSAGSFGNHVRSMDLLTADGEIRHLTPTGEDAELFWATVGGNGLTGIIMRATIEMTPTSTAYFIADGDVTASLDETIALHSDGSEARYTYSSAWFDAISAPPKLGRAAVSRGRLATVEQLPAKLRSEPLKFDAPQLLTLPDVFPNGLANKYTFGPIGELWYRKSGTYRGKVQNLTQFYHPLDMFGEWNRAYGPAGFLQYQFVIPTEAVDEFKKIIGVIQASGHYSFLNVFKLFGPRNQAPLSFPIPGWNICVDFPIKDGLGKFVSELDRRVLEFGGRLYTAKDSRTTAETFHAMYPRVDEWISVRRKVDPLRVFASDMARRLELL
Briefly: Non-covalent inhibition of DprE1 in Mycobacterium tuberculosis H37Rv measured after 7 days by microplate Alamar blue assay. Particulars: time 7.0 day. In outline:
as §1

By IC50 is commonly meant the point on the concentration scale where inhibition reaches its midpoint.

Consider `CCOC(=O)NC(=O)c1ccsc1NC(=O)c1cc(C(=O)N2CCCCC2)c[nH]1`, for which the MIC in data set [1] was 137 mg/L (≈ 327 µM).
`NC(=O)c1ccsc1NC(=O)c1ccc(C(=O)N2CCCCC2)cc1`: the MIC in [1] turned out to be 0.2 mg/L (≈ 0.56 µM).
For `CCCNC(=O)c1ccc(C(=O)Nc2sccc2C(=O)NC(=O)OCC)cc1`, the selectivity ratio in data set [2] was above 320.
As to `COC(=O)C1CCN(C(=O)c2ccsc2NC(=O)c2ccc(C(=O)N3CCCCC3)cc2)CC1`, in [1], the MIC is above 32 mg/L.
As for `CCOC(=O)NC(=O)c1ccsc1NC(=O)c1coc(C(=O)N2CCCCC2)c1`, in [1], the MIC stood at 37 mg/L (≈ 88.2 µM).
Turning to `Cc1ccnc(NC(=O)c2ccsc2NC(=O)c2ccc(C(=O)N3CCCCC3)cc2)n1`, in [1], the MIC is 0.03 mg/L (≈ 0.0667 µM). Besides, in data set [2], the selectivity ratio was above 27.
For the compound `Cc1ccnc(NC(=O)c2ccsc2NC(=O)c2ccc(C(=O)N3CCCCC3)c(F)c2)n1`, the MIC in data set [1] is above 32 mg/L.
Consider `COC(=O)NC(=O)c1ccsc1NC(=O)c1ccc(C(=O)N2CCCCC2)c(F)c1`, for which, in data set [1], the MIC came out at 1.94 mg/L (≈ 4.48 µM). Further, the Activity came to 4.59 log10CFU in data set [3], 0.93 deltalog10CFU in data set [4], 4.75 log10CFU in data set [5] and 0.77 deltalog10CFU in data set [6]. In addition, the IC50 in data set [7] was above 64 mg/L.
For `CCOC(=O)NC(=O)c1ccsc1NC(=O)c1nc2ccccc2s1`, the selectivity ratio in data set [2] came to 66. In addition, the Activity in data set [3] was determined as 4.36 log10CFU; in data set [4], 1.16 deltalog10CFU; in data set [5], 4.91 log10CFU; in data set [6], 0.11 deltalog10CFU. Further, the Stability in [8] was determined as 79.8%.
Take `COC(=O)NC(=O)c1ccsc1NC(=O)c1ccc(C(=O)N2CCCCC2)cc1`: the MIC in [1] was above 32 mg/L; in [9], 0.12 mg/L (≈ 0.289 µM). Besides, the Activity is 4.77 log10CFU in data set [3], 0.75 deltalog10CFU in data set [4], 5.06 log10CFU in [5] and 0.46 deltalog10CFU in data set [6]. Also, in data set [7], the IC50 was above 64 mg/L.
Consider `CCOC(=O)NC(=O)c1ccsc1NC(=O)c1ccc(C(=O)N2CCCCC2)s1`, for which the selectivity ratio in data set [2] is above 457. Also, the IC50 in data set [7] is above 64 mg/L.
Consider `CCOC(=O)NC(=O)c1ccsc1NC(=O)c1ccc(C(=O)N2CCCCC2)c(F)c1`, for which the selectivity ratio in data set [2] was above 4000. In addition, the Activity in [3] is 4.18 log10CFU; in [4], 1.34 deltalog10CFU; in data set [5] it was 4.41 log10CFU; in [6] it was 1.11 deltalog10CFU. Moreover, the IC50 in [7] is above 64 mg/L.
`Cc1cnc(NC(=O)c2ccsc2NC(=O)c2ccc(C(=O)N3CCCCC3)cc2)s1`: the MIC in [1] turned out to be 0.19 mg/L (≈ 0.418 µM).
Regarding `Cc1cccc(NC(=O)c2ccsc2NC(=O)c2ccc(C(=O)N3CCCCC3)cc2)n1`, the MIC in data set [1] amounted to 15.5 mg/L (≈ 34.6 µM).
With `CCOC(=O)NC(=O)c1ccsc1NC(=O)c1ccc(C(=O)N2CCCCC2)cc1`, the MIC in data set [9] stood at 0.055 mg/L (≈ 0.128 µM). Also, the Activity in [3] was 4.45 log10CFU; in data set [4], 1.07 deltalog10CFU; in [5], 4.54 log10CFU; in data set [6], 0.98 deltalog10CFU. In addition, in data set [7], the IC50 is above 64 mg/L.
`CCOC(=O)NC(=O)c1ccsc1NC(=O)c1ccc(C(=O)NC2CCC(C)(C)CC2)cc1`: the MIC in data set [1] was found to be 0.04 mg/L (≈ 0.0848 µM).
Turning to `CCNC(=O)NC(=O)c1ccsc1NC(=O)c1ccc(C(=O)N2CCCCC2)cc1`, the MIC in data set [1] stood at 0.47 mg/L (≈ 1.1 µM).
With `O=C(Nc1sccc1C(=O)Nc1nccc(C(F)(F)F)n1)c1ccc(C(=O)N2CCCCC2)cc1`, in data set [1], the MIC is above 32 mg/L. Further, the selectivity ratio in [2] was above 320. The Activity in data set [3] came out at 4.54 log10CFU; in data set [4] it was 0.98 deltalog10CFU; in [5], 4.59 log10CFU; in data set [6] it was 0.93 deltalog10CFU.
